Source: ChEMBL document CHEMBL1250435, “Synthesis of a series of caffeic acid phenethyl amide (CAPA) fluorinated derivatives: comparison of cytoprotective effects to caffeic acid phenethyl ester (CAPE)” (Bioorg Med Chem, 2010)
The source made the active and inactive calls. The calls are words filed in the database; no cut-off is given here.

What was measured:
HUVEC [1] = assay: Cytoprotective activity against H2O2-induced oxidative stress in HUVEC cells after 18 hrs by Cell-Titer Blue assay; assay type: functional, cell-based; conditions: Homo sapiens
How it was run: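 Confluent HUVEC (population doublings 2–5, gelatin-coated 96-well) pretreated 5 h at 37 °C with compound at 1, 5, 20, 40 and 60 µM (DMSO stock diluted in MCDB 131), washed twice, exposed to 2 mM H2O2 for 1 h at 37 °C, then 18 h recovery in complete MCDB 131. Viability by 10% CellTiter-Blue fluorescence. % cytoprotection = (well − DMSO+H2O2 mean)/DMSO-only mean. EC50 by linear regression of first three points.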

HUVEC [2] = assay: Cytoprotective activity against H2O2-induced oxidative stress in HUVEC cells at 20 uM after 18 hrs by Cell-Titer Blue assay; assay type: functional, cell-based; conditions: Homo sapiens
How it was run: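 Confluent HUVEC (passage doublings 2–5) incubated 5 h at 37 °C with compound at 20 µM in MCDB 131 (from DMSO stock), washed twice with MCDB 131, then 2 mM H2O2 for 1 h at 37 °C. H2O2 removed, cells recovered 18 h in complete medium. Viability by 10% CellTiter-Blue fluorescence, compared with vehicle+H2O2 and unexposed cells. Mean ± SD, ANOVA with Tukey-Kramer.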

HUVEC [3] = assay: Cytotoxicity against HUVEC cells at 10 to 60 uM after 24 hrs by Cell-Ttiter blue assay; assay type: cell-based; conditions: human
How it was run: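 Confluent HUVEC (population doublings 2–5) exposed 24 h at 37 °C to compound at 10, 20, 40 or 60 µM, diluted from DMSO stock into MCDB 131 (vehicle 0.1% DMSO). Medium replaced with 10% CellTiter-Blue for 2 h at 37 °C, fluorescence read at ex 545/em 590 nm. Viability expressed as % of vehicle control; below 90% of control scored toxic.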

| Compound | EC50 (HUVEC [1]) | Activity (HUVEC [2]) | Activity (HUVEC [3]) |
| --- | --- | --- | --- |
| O=C(/C=C/c1ccc(O)c(O)c1)OCCc1ccccc1 [CAFFEIC ACID PHENETHYL ESTER] | 8 µM |  |  |
| O=C(/C=C/c1cc(O)c(O)cc1F)NCCc1ccccc1 |  | Active |  |
| O=C(/C=C/c1ccc(O)c(F)c1)NCCc1ccccc1 |  | Active |  |
| O=C(/C=C/c1cc(O)c(O)c(F)c1)NCCc1ccccc1 |  | Active | Toxic |
| O=C(/C=C/c1ccc(O)c(O)c1)NCCc1ccccc1 [CAFFEIC ACID PHENETHYL AMIDE] | 2 µM |  |  |
